Test results taken from ChEMBL document CHEMBL2046422, “Structure-activity relationship of nonacidic quinazolinone inhibitors of human microsomal prostaglandin synthase 1 (mPGES 1)” (J Med Chem, 2012).

Tests used:
HeLa = experiment: Cytotoxicity against IL1beta and TNFalpha-stimulated human HeLa cells at 1 to 10 uM after 24 hrs by WST1 assay; type: cell-based
In short: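 HeLa cells were seeded at 3 × 10³ per well and grown 24 h at 37 °C. They were then stimulated with IL-1β (1 ng/mL) + TNFα (5 ng/mL) while treated with compound at 1, 10 or 100 μM, or DMSO, for 24 h. WST-1 was added for 90–150 min and absorbance read at 450 nm against 620 nm. Viability is percent of DMSO control, SEM, n ≥ 3.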

[1] = molecular target: T1, Prostaglandin G/H synthase 1 (Ovis aries) (UniProt P05979); experiment: Inhibition of ovine COX1-mediated PGE2 synthesis using PGH2 as substrate at 1 uM by LC-MS/MS analysis relative to control
T1 sequence (whole entry): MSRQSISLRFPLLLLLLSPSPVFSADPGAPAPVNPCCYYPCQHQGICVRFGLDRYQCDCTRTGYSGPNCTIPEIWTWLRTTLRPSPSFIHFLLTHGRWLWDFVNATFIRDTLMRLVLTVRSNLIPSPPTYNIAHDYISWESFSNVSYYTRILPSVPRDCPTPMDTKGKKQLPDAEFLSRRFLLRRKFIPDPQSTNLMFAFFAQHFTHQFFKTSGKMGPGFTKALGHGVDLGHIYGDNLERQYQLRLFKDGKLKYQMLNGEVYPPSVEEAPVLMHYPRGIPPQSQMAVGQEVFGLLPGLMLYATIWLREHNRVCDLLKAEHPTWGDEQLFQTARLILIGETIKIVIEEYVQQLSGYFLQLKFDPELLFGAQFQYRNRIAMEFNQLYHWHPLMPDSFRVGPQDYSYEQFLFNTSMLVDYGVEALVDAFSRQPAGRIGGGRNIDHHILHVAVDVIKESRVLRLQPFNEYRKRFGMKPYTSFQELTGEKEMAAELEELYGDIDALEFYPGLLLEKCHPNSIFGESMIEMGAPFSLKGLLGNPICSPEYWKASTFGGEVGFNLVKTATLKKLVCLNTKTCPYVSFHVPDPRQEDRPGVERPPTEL
In short: (§1)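 Direct enzyme test with a COX inhibitor screening kit, run per the kit protocol: COX-1 was ovine, COX-2 human recombinant. […] Prostaglandins were quantified by LC-MS/MS after solid-phase extraction. Mean of n ≥ 3.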

[2] = molecular target: T2, Prostaglandin E synthase (Mus musculus) (UniProt Q9JM51); experiment: Inhibition of mPGES-1 derived from LPS stimulated mouse NIH3T3 cells microsomal fraction using PGH2 as substrate at 1 uM preincubated for 30 mins prior to substrate addition measured after 1 min by LC-MS/MS analysis relative to control
T2 sequence (whole entry): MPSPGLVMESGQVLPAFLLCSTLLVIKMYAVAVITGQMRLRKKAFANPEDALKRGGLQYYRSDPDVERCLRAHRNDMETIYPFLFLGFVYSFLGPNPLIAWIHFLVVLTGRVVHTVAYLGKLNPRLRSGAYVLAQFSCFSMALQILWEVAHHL

[3] = molecular target: T3, Prostaglandin G/H synthase 2 (Homo sapiens) (UniProt P35354); experiment: Inhibition of human recombinant COX2-mediated PGE2 synthesis using PGH2 as substrate at 1 uM by LC-MS/MS analysis relative to control; in short: as §1
T3 sequence (whole entry): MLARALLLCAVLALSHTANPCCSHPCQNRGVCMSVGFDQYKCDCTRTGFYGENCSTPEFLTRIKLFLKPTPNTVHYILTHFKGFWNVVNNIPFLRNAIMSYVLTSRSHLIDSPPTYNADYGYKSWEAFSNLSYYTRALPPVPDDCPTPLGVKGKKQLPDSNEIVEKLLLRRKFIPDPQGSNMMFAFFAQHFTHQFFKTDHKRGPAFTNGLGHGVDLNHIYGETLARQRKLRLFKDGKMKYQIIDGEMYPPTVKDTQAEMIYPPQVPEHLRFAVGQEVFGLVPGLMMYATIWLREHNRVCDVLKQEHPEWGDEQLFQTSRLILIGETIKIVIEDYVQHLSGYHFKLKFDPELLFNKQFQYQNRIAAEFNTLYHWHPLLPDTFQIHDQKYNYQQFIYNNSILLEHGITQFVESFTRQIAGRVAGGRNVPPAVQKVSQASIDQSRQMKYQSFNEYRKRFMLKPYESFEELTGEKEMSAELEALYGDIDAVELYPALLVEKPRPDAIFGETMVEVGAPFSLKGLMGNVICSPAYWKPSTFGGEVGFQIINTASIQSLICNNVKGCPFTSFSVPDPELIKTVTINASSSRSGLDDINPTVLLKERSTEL

[4] = molecular target: T4, Prostaglandin E synthase (Homo sapiens) (UniProt O14684); experiment: Inhibition of mPGES-1 derived from IL1beta and TNFalpha stimulated human HeLa cells microsomal fraction using PGH2 as substrate at 1 uM preincubated for 30 mins prior to substrate addition measured after 1 min by LC-MS/MS analysis relative to control
T4 sequence (whole entry): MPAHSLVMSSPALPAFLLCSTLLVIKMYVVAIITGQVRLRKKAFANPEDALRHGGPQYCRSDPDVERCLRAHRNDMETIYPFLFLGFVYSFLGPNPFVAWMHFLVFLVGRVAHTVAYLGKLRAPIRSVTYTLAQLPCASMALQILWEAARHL
In short: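 Microsomes were pelleted by ultracentrifugation and resuspended in buffer with 2.5 mM GSH; protein was measured by Bradford. PGE₂ was read by LC-MS/MS after solid-phase extraction with deuterated standards; n ≥ 3.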

[5] = molecular target: T4, Prostaglandin E synthase (Homo sapiens); experiment: Inhibition of mPGES-1 in IL1beta and TNFalpha-stimulated human HeLa cells assessed as PGE2 level after 24 hrs by LC-MS/MS analysis; type: cell-based
In short: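 HeLa cells (2 × 10⁴) were grown 24 h at 37 °C. The medium was then replaced with IL-1β (1 ng/mL) + TNFα (5 ng/mL), or PBS for unstimulated controls, together with compound at 1, 10 or 100 μM, or DMSO, for 24 h at 37 °C. Supernatant PGE₂ was quantified by LC-MS/MS after solid-phase extraction with deuterated standards. Inhibition is percent of DMSO control corrected for unstimulated background, SEM, n ≥ 3.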

[6] = molecular target: T2, Prostaglandin E synthase (Mus musculus); experiment: Inhibition of mPGES-1 derived from LPS stimulated mouse RAW264.7 cells microsomal fraction using PGH2 as substrate at 1 uM preincubated for 30 mins prior to substrate addition measured after 1 min by LC-MS/MS analysis relative to control
In short: (§2)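 Microsomes came from RAW 264.7 cells stimulated with LPS for 16 h. They were prepared by sonication and ultracentrifugation in 0.1 M potassium phosphate, pH 7.4, with GSH and protease inhibitors, and resuspended with 2.5 mM GSH; protein was measured by Bradford. Compound was tested at the stated final concentration. PGE₂ was quantified by LC-MS/MS after solid-phase extraction with PGE₂-d₄/PGD₂-d₄ standards; SEM, n ≥ 3.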

[7] = molecular target: Prostaglandin G/H synthase 1 (Homo sapiens) (UniProt P23219); experiment: Inhibition of COX1 in human whole blood assessed as residual PGD2 level at 10 uM after 1 hr by LC-MS/MS analysis relative to control
Sequence of Prostaglandin G/H synthase 1 (Homo sapiens) (P23219 whole entry): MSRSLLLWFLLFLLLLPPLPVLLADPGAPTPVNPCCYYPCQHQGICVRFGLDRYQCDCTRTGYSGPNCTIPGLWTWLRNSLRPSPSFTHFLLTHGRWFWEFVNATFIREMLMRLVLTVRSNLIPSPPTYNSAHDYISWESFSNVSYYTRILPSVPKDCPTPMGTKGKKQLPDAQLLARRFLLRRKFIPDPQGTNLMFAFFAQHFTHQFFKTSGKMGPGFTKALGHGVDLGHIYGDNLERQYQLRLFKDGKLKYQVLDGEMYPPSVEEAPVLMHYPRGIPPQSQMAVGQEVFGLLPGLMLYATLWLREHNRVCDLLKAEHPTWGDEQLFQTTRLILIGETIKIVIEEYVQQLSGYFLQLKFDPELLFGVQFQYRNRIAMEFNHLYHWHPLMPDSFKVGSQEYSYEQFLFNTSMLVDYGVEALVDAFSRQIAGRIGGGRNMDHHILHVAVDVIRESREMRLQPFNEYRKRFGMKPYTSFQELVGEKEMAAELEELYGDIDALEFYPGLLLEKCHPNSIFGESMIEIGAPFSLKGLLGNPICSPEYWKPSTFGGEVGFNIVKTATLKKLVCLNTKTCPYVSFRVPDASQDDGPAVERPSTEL
In short: (§3)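 Human venous blood was drawn without additives, and compound was added. Samples clotted at 37 °C for 1 h; negative controls were chilled on ice at once. After 5 min on ice, plasma was separated at 4 °C. It was mixed with H₃PO₄, EDTA, BHT and deuterated internal standards, then put through solid-phase extraction. TXB₂ and PGD₂ were measured by LC-MS/MS, relative to vehicle-treated blood.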

[8] = molecular target: T3, Prostaglandin G/H synthase 2 (Homo sapiens); experiment: Inhibition of COX2 in LPS-stimulated human whole blood assessed as residual PGF2alpha level at 100 uM preincubated for 15 mins prior to LPS-stimulation measured after 24 hrs by LC-MS/MS analysis relative to control
In short: (§4)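 Human whole blood received compound in DMSO plus acetylsalicylic acid (10 μg/mL) to block COX-1, 15 min at 37 °C. LPS (10 μg/mL final) in autologous plasma was added to induce COX-2/mPGES-1, and blood was incubated 24 h at 37 °C. Samples were chilled on ice 5 min, and plasma prostaglandins were extracted by solid-phase extraction and quantified by LC-MS/MS. Values are relative to vehicle.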

[9] = molecular target: T5, 5-lipoxygenase/FLAP (Homo sapiens) (UniProt P09917+P20292); experiment: Inhibition of 5-lipoxygenase/FLAP in calcium ionophore-stimulated human whole blood assessed as residual 15(s)HETE level at 10 uM preincubated for 15 mins prior to calcium ionophore-stimulation measured after 15 mins by LC-MS/MS analysis; type: protein-complex assay
In short: (§5)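 Heparinized human whole blood (500 μL) was preincubated with compound for 15 min at 37 °C. It was then stimulated with 20 μM calcium ionophore A23187 in autologous plasma for 15 min at 37 °C and chilled on ice for 5 min. Plasma was collected by centrifugation at 4 °C. Eicosanoids were recovered by liquid–liquid extraction with deuterated internal standards and quantified by LC-MS/MS (MRM). Levels are relative to vehicle-treated blood.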

[10] = molecular target: T5, 5-lipoxygenase/FLAP (Homo sapiens); experiment: Inhibition of 5-lipoxygenase/FLAP in calcium ionophore-stimulated human whole blood assessed as residual (+/-)11HETE level at 10 uM preincubated for 15 mins prior to calcium ionophore-stimulation measured after 15 mins by LC-MS/MS analysis; type: protein-complex assay; in short: as §5
[11] = molecular target: T5, 5-lipoxygenase/FLAP (Homo sapiens); experiment: Inhibition of 5-lipoxygenase/FLAP in calcium ionophore-stimulated human whole blood assessed as residual 12(s)HETE level at 10 uM preincubated for 15 mins prior to calcium ionophore-stimulation measured after 15 mins by LC-MS/MS analysis; type: protein-complex assay; in short: as §5
[12] = molecular target: T3, Prostaglandin G/H synthase 2 (Homo sapiens); experiment: Inhibition of COX2 in LPS-stimulated human whole blood assessed as residual PGE2 level at 100 uM preincubated for 15 mins prior to LPS-stimulation measured after 24 hrs by LC-MS/MS analysis relative to control; in short: as §4
[13] = molecular target: T5, 5-lipoxygenase/FLAP (Homo sapiens); experiment: Inhibition of 5-lipoxygenase/FLAP in calcium ionophore-stimulated human whole blood assessed as 5(s)HETE level at 10 uM preincubated for 15 mins prior to calcium ionophore-stimulation measured after 15 mins by LC-MS/MS analysis; type: protein-complex assay; parameters: scale not given: the % may be the effect or the level left; in short: as §5
[14] = molecular target: Prostaglandin G/H synthase 1 (Homo sapiens) (UniProt P23219); experiment: Inhibition of COX1 in human whole blood assessed as residual TXB2 level at 10 uM after 1 hr by LC-MS/MS analysis relative to control; in short: as §3
[15] = molecular target: T5, 5-lipoxygenase/FLAP (Homo sapiens); experiment: Inhibition of 5-lipoxygenase/FLAP in calcium ionophore-stimulated human whole blood assessed as residual LTB4 level at 10 uM preincubated for 15 mins prior to calcium ionophore-stimulation measured after 15 mins by LC-MS/MS analysis; type: protein-complex assay; in short: as §5
[16] = molecular target: T2, Prostaglandin E synthase (Mus musculus); experiment: Inhibition of mPGES-1 derived from LPS stimulated mouse NIH3T3 cells microsomal fraction using PGH2 as substrate at 5 uM preincubated for 30 mins prior to substrate addition measured after 1 min by LC-MS/MS analysis relative to control
[17] = molecular target: T2, Prostaglandin E synthase (Mus musculus); experiment: Inhibition of mPGES-1 derived from LPS stimulated mouse RAW264.7 cells microsomal fraction using PGH2 as substrate at 5 uM preincubated for 30 mins prior to substrate addition measured after 1 min by LC-MS/MS analysis relative to control; in short: as §2

O=C(Nc1ccc2nc(Cc3ccccc3)n(Cc3cccc(Cl)c3)c(=O)c2c1)c1ccccc1Cl
Activity (HeLa): Non-toxic | inhibition [1]: < 0% | inhibition [2]: 17.8% | inhibition [3]: < 0% | inhibition [4]: 67.2% | inhibition [5]: Dose-dependent effect | inhibition [6]: 3.8%

CCCc1nc2ccc(NC(=O)c3ccccc3Cl)cc2c(=O)n1Cc1ccc(-c2ccccc2OC)cc1
inhibition [4]: 61.3%

CCCc1nc2ccc(NC(=O)c3ccc(Cl)cc3)cc2c(=O)n1Cc1ccc(-c2cccc(Cl)c2)cc1
inhibition [4]: 14.7%

Cc1ccc(-c2cc(C(F)(F)F)nn2-c2ccc(S(N)(=O)=O)cc2)cc1
inhibition [5]: Dose-dependent effect

CCCc1nc2ccc(NC(=O)c3ccccc3Cl)cc2c(=O)n1Cc1ccccc1Cl
Activity [7]: 89% | Activity (HeLa): Non-toxic | inhibition [1]: 16.1% | Activity [8]: 73.4% | Activity [9]: 78.3% | Activity [10]: 75.4% | Activity [11]: 82.7% | Activity [12]: 34.2% | inhibition [2]: 6.6% | Activity [13]: 88.1% | inhibition [3]: < 0% | Activity [14]: 86.1% | Activity [15]: 91.3% | inhibition [6]: 15.2%

CCCc1nc2ccc(NC(=O)c3ccccc3F)cc2c(=O)n1Cc1ccc(-c2cccc(Cl)c2)cc1
inhibition [4]: 30%

CCCc1nc2ccc(NC(=O)c3ccccc3)cc2c(=O)n1Cc1ccc(-c2cccc(Cl)c2)cc1
inhibition [4]: 15.3%

CCCc1nc2ccc(NC(=O)C(C)(C)C)cc2c(=O)n1Cc1ccc(-c2cccc(Cl)c2)cc1
inhibition [4]: 18.8%

CCCc1nc2ccc(NC(=O)C3CC3)cc2c(=O)n1Cc1ccc(-c2cccc(OC)c2)cc1
inhibition [4]: 15.9%

Cc1nc2ccc(NC(=O)c3ccccc3Cl)cc2c(=O)n1Cc1ccc(-c2cccc(Cl)c2)cc1
inhibition [4]: 41.9%

CCCc1nc2ccc(NC(=O)CCc3ccccc3)cc2c(=O)n1Cc1ccc(-c2cccc(Cl)c2)cc1
inhibition [4]: 32.7%

O=C(Cn1cnc2ccccc2c1=O)Nc1ccccc1Cl
inhibition [4]: < 0%

CCCc1nc2ccc(NC(=O)c3c(Cl)cccc3Cl)cc2c(=O)n1Cc1cccc(Cl)c1
inhibition [4]: 61.3%

CCCc1nc2ccc(NC(C)=O)cc2c(=O)n1Cc1ccc(-c2cccc(Cl)c2)cc1
inhibition [4]: 14.8%

CCCCCCC(Sc1nc(Cl)cc(Nc2cccc(C)c2C)n1)C(=O)O (stereo not given)
inhibition [16]: 62.9% | inhibition [17]: 66.2%

Cc1ccccc1C(=O)Nc1cc2c(=O)n(Cc3ccccc3)c(C)nc2cc1N1CCCC1
inhibition [4]: 37.1%

CCCc1nc2ccc(NC(=O)Nc3ccccc3Cl)cc2c(=O)n1Cc1ccccc1Cl
inhibition [4]: 14.1%

O=C1NC(c2ccccc2Cl)Oc2ccccc21 (stereo not given)
inhibition [4]: < 0%

CCCc1nc2ccc(NC(=O)c3cccs3)cc2c(=O)n1Cc1ccc(-c2cccc(Cl)c2)cc1
inhibition [4]: 15.6%

O=C(Nc1ccc2nc(C3CC3)n(Cc3ccccc3)c(=O)c2c1)c1cccnc1
inhibition [4]: < 0%
